According to publication PMC5110367 (Nature chemical biology, 2016):
Residue numbers refer to the chain shown, from its start. Like-named read-outs stand apart in the source and are kept apart here.

Legend:
Y464D-PPARα = biological target: T1, Y464D-PPARα (Mus musculus, UniProt P23204, Y464D); assay: Thermal shift assay of Y464D-PPARα with ligands; assay type: binding
T1 sequence (P23204 1-468 Y464D): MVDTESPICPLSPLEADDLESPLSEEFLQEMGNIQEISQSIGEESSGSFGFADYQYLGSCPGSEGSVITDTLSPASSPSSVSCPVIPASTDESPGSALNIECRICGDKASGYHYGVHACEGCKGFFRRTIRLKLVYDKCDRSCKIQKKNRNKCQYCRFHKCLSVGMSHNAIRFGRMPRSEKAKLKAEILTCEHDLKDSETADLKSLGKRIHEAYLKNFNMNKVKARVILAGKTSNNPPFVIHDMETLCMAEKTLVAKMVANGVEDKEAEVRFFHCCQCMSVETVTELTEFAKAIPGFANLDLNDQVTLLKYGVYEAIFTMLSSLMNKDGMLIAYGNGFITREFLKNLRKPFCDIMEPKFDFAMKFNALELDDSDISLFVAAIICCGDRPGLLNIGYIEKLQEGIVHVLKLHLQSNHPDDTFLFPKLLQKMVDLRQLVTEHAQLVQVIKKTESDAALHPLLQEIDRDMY
Summary of the method: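 Differential scanning fluorimetry used purified Y464D-PPARα protein (0.5–1 μg per reaction) in kit thermal shift buffer with dye, with or without test compound. The real-time cycler ran 25°C for 2 min, then 70 cycles of 27°C 15 s/26°C 1 min with 1°C auto-increment. Signal was read on the ROX filter, and melting temperature (Tm) was derived.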

PPARβ-LBD = biological target: T2, PPARβ-LBD (Homo sapiens, UniProt Q03181); assay: GC-MS of hippocampal nuclear extracts after pull-down with GST-PPARβ-LBD; assay type: binding; details: mouse hippocampal nuclear extracts
T2 sequence (Q03181 211-439 limits assumed): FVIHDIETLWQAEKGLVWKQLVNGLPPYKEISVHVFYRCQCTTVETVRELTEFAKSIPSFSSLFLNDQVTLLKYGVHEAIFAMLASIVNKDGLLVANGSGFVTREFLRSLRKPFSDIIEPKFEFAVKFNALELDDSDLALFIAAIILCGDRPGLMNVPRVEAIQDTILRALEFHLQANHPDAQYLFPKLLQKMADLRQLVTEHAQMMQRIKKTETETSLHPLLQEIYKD

PPARα [1] = biological target: T3, PPARα (Mus musculus, UniProt P23204); assay type: binding; details: lenti-FL-Ppara-transduced Ppara-null neurons; not with empty lenti-vector
T3 sequence (P23204 1-468): T1 sequence (P23204 1-468 Y464D) with D464Y

PPARα [2] = biological target: T4, PPARα (Mus musculus, UniProt P23204, Y314D); assay type: binding; details: lenti-GFP-Y314D-Ppara-transduced Ppara-null neurons
T4 sequence (P23204 1-468 Y314D): T1 sequence (P23204 1-468 Y464D) with Y314D, D464Y

primary mouse astrocytes = assay: MTT cell viability of tk-PPREx3-Luc-transfected astrocytes; assay type: cell-based; details: higher concentrations, 4 h
FL-Ppara = biological target: T5, FL-Ppara (Mus musculus, UniProt P23204); assay type: cell-based; details: Ppara-null astrocytes transduced with lenti-FL-Ppara, 4 h
T5 sequence (P23204 1-468): T1 sequence (P23204 1-468 Y464D) with D464Y

Y464D-Ppara = biological target: T6, Y464D-Ppara (Mus musculus, UniProt P23204, Y464D); assay type: cell-based; details: Ppara-null astrocytes transduced with lenti-Y464D-Ppara, 4 h
T6 sequence (P23204 1-468 Y464D): T1 sequence (P23204 1-468 Y464D)

PPRE luciferase activity = assay: PPRE-luciferase assay in Pparb-null astrocytes; assay type: cell-based, mouse; details: for inhibition by GW9662 of ligand-mediated increase in PPRE-luciferase activity: Pparb-null astrocytes pre-treated with PPARγ-antagonist GW9662; for PPRE luciferase activity: Pparb-null astrocytes, 4 h
Summary of the method: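 Astrocytes were taken from mixed glial cultures of 7-day-old Pparb-null mouse pups and pretreated with the PPARγ antagonist GW9662. At 60–70% confluence they were transfected with tk-PPREx3-Luc reporter. After 24 h they were treated with graded concentrations of test compound for 4 h, then luciferase activity was read.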

[3] = tested on: Ppara-null hippocampal neurons; assay type: cell-based, mouse
Summary of the method: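 Cell lysates were made in RIPA buffer with protease/phosphatase inhibitors, needle-sheared, rotated 30 min at 4°C and spun at 18,000 × g. Samples of 15–30 μg were run on 10% or 12% SDS gels and semidry-transferred to nitrocellulose. Anti-CREB (1:1000) was applied overnight at 4°C, then IR-dye secondary (1:17,000) for 45 min at room temperature. Infrared imaging followed, with densitometry normalised to loading controls.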

[4] = tested on: Ppara-null hippocampal neurons; assay: AMPA-driven calcium influx in transduced Ppara-null hippocampal neurons; assay type: cell-based, mouse; details: 50 μM N20C present
Summary of the method: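 Primary hippocampal neurons came from pooled E18 Ppara-null fetal mice. Tissue was trypsinised 5 min at 37°C and plated on poly-D-lysine in neurobasal medium. AraC (10 μM) was added next day, and cells differentiated for 9–10 days. Neurons were lentivirally transduced with the indicated Ppara construct, then given the test compound. 50 μM N20C blocked NMDA-receptor calcium flow during AMPA stimulation. Mean of three independent experiments.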

[5] = Ppara-null neurons transduced with FL-Ppara
[6] = Ppara-null neurons transduced with lenti-Y314D-Ppara
[7] = Ppara-null neurons transduced with lenti-Y464D-Ppara
[8] = Ppara-null neurons transduced with lenti-Y464D/Y314D-Ppara
[9] = lenti-Y314D/Y464D-Ppara-transduced

effect on Tm (Y464D-PPARα) | GC-MS peak after pull-down with PPARβ-LBD (PPARβ-LBD) | ligand detected by GC-MS in nuclear extract (PPARα [2]) | PPRE-luciferase reporter activity (FL-Ppara) | inhibition by GW9662 of ligand-mediated increase in PPRE-luciferase activity (PPRE luciferase activity) | SMILES | binding to de novo-synthesized PPARα (immunoprecipitation, GC-MS) (PPARα [1]) | cytotoxicity (MTT) (primary mouse astrocytes) | PPRE-luciferase activity (Y464D-Ppara) | PPRE luciferase activity (PPRE luciferase activity) | expression of CREB [3, 5] | expression of CREB [3, 6] | expression of CREB [3, 7] | expression of CREB [3, 8] | AMPA-mediated calcium influx ([4]; lenti-FL-Ppara-transduced) | AMPA-mediated calcium influx ([4]; lenti-Y314D-Ppara-transduced) | AMPA-mediated calcium influx [4, 9] | AMPA-mediated calcium influx ([4]; lenti-Y464D-Ppara-transduced)
did not alter the Tm | did not exhibit any peak | low amount | markedly induced PPRE reporter activity | remained unable to inhibit | CCCCCCCCCCCCCCCC(N)=O [HEX, hexadecanamide] | found to be bound to de novo-synthesized PPARα | significant level of cytotoxicity | unable to stimulate PPRE-luciferase activity | markedly increased PPRE luciferase activity | stimulated the expression of CREB | only partially restored the expression of CREB | remained unable to increase the expression of CREB | remained unable to increase the expression of CREB | stimulated AMPA-mediated calcium influx | only able to partially restore | remained unable to increase AMPA mediated calcium influx | remained unable to increase AMPA mediated calcium influx
did not alter the Tm | did not exhibit any peak | low amount | markedly induced PPRE reporter activity | remained unable to inhibit | CCCCCCCCC=CCCCCCCCC(N)=O [OCT, 9-octadecenamide] | found to be bound to de novo-synthesized PPARα | significant level of cytotoxicity | unable to stimulate PPRE-luciferase activity | markedly increased PPRE luciferase activity | stimulated the expression of CREB | only partially restored the expression of CREB | remained unable to increase the expression of CREB | remained unable to increase the expression of CREB | stimulated AMPA-mediated calcium influx | only able to partially restore | remained unable to increase AMPA mediated calcium influx | remained unable to increase AMPA mediated calcium influx
